The text below walks through data of ChEMBL document CHEMBL6177935, “Design and synthesis of novel multi-target tetrabromophthalimides as CBS and Topo-II inhibitors and DNA intercalators” (RSC Med Chem, 2024).

Molecules are shown by their SMILES. Activity calls are given as the source filed them. No cut-off for these calls is given here.

In one experiment the test system is HNO 97 cell line. Briefly: (§1) Growth inhibition of human HNO 97 cells at 100 ug/ml measured after 48 hrs by SRB assay relative to control. Conditions: dose 100.0 µg/ml, pooled result: one value given for 15 cell lines, strains, targets or settings. The class given is functional. The procedure, abridged:
(§2)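 SRB screen on fifteen human cancer lines. Cells seeded at 3×10^3 per well and left 24 h to attach. A single concentration of 100 µg/mL was tested in triplicate wells for 48 h, with 1% v/v DMSO as vehicle control. Cells fixed in 20% TCA, stained with 0.4% SRB and read at 570 nm. Survival fraction = OD treated/OD control.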

The subject of a further experiment is HEp-2. Kind of experiment: Growth inhibition of human HEp-2 cells at 100 ug/ml measured after 48 hrs by SRB assay relative to control. Format: functional. Conditions: dose 100.0 µg/ml, pooled result: one value given for 15 cell lines, strains, targets or settings. The procedure, abridged: as §2
For another experiment, the system named is HepG2. Kind of experiment: Growth inhibition of human HepG2 cells at 100 ug/ml measured after 48 hrs by SRB assay relative to control. The class given is functional. Conditions: dose 100.0 µg/ml, pooled result: one value given for 15 cell lines, strains, targets or settings. The procedure, abridged: as §2
The next experiment relates to A-431. Kind of experiment: Growth inhibition of human A-431 cells at 100 ug/ml measured after 48 hrs by SRB assay relative to control. The class given is functional. Conditions: dose 100.0 µg/ml, pooled result: one value given for 15 cell lines, strains, targets or settings. The method, boiled down:
as §2

A further experiment relates to HN. Kind of experiment: Growth inhibition of human HN cells at 100 ug/ml measured after 48 hrs by SRB assay relative to control. Conditions: dose 100.0 µg/ml, pooled result: one value given for 15 cell lines, strains, targets or settings. The class given is functional. The procedure, abridged:
as §2

A further experiment concerns A-375. Briefly: Growth inhibition of human A-375 cells at 100 ug/ml measured after 48 hrs by SRB assay relative to control. Format: functional. Conditions: dose 100.0 µg/ml, pooled result: one value given for 15 cell lines, strains, targets or settings. The method, boiled down: as §2
Another experiment concerns NCI-H1299. Briefly: Growth inhibition of human NCI-H1299 cells at 100 ug/ml measured after 48 hrs by SRB assay relative to control. The class given is functional. Conditions: dose 100.0 µg/ml, pooled result: one value given for 15 cell lines, strains, targets or settings. The method, boiled down: as §2
The next experiment relates to A549. Briefly: Growth inhibition of human A549 cells at 100 ug/ml measured after 48 hrs by SRB assay relative to control. Conditions: dose 100.0 µg/ml, pooled result: one value given for 15 cell lines, strains, targets or settings. Format: functional. The method, boiled down:
as §2

The test system of the next experiment is HeLa. Briefly: Growth inhibition of human HeLa cells at 100 ug/ml measured after 48 hrs by SRB assay relative to control. The class given is functional. Conditions: dose 100.0 µg/ml, pooled result: one value given for 15 cell lines, strains, targets or settings. The procedure, abridged: as §2
The next experiment concerns FaDu. Briefly: Growth inhibition of human FaDu cells at 100 ug/ml measured after 48 hrs by SRB assay relative to control. Format: functional. Conditions: dose 100.0 µg/ml, pooled result: one value given for 15 cell lines, strains, targets or settings. The procedure, abridged:
as §2

In a further experiment the test system is MDA-MB-468. Briefly: Growth inhibition of human MDA-MB-468 cells at 100 ug/ml measured after 48 hrs by SRB assay relative to control. The class given is functional. Conditions: dose 100.0 µg/ml, pooled result: one value given for 15 cell lines, strains, targets or settings. The procedure, abridged: as §2
In another experiment the test system is Caco-2. Kind of experiment: Growth inhibition of human Caco-2 cells at 100 ug/ml measured after 48 hrs by SRB assay relative to control. The class given is functional. Conditions: dose 100.0 µg/ml, pooled result: one value given for 15 cell lines, strains, targets or settings. The procedure, abridged:
as §2

The next experiment deals with MCF7. Briefly: Growth inhibition of human MCF7 cells at 100 ug/ml measured after 48 hrs by SRB assay relative to control. Conditions: dose 100.0 µg/ml, pooled result: one value given for 15 cell lines, strains, targets or settings. Format: functional. The procedure, abridged:
as §2

The subject of the next experiment is HCT-116. Kind of experiment: Growth inhibition of human HCT-116 cells at 100 ug/ml measured after 48 hrs by SRB assay relative to control. Conditions: dose 100.0 µg/ml, pooled result: one value given for 15 cell lines, strains, targets or settings. Format: functional. The method, boiled down:
as §2

A further experiment relates to PC-3. Kind of experiment: Growth inhibition of human PC-3 cells at 100 ug/ml measured after 48 hrs by SRB assay relative to control. The class given is functional. Conditions: dose 100.0 µg/ml, pooled result: one value given for 15 cell lines, strains, targets or settings. The method, boiled down:
as §2

Experiment [1] is described as follows: as §1. The class given is functional, HNO 97 cell line. Conditions: HNO 97, 48 h, pooled result: one value given for 15 cell lines, strains, targets or settings, read-out: GI. The procedure, abridged:
as §2

For experiment [2], the target named is T1, DNA topoisomerase 2-beta (Homo sapiens, UniProt Q02880). Kind of experiment: Inhibition of human topoisomerase IIB-mediated DNA fragmentation.
T1 sequence (Q02880 whole entry, the tested form may be a part): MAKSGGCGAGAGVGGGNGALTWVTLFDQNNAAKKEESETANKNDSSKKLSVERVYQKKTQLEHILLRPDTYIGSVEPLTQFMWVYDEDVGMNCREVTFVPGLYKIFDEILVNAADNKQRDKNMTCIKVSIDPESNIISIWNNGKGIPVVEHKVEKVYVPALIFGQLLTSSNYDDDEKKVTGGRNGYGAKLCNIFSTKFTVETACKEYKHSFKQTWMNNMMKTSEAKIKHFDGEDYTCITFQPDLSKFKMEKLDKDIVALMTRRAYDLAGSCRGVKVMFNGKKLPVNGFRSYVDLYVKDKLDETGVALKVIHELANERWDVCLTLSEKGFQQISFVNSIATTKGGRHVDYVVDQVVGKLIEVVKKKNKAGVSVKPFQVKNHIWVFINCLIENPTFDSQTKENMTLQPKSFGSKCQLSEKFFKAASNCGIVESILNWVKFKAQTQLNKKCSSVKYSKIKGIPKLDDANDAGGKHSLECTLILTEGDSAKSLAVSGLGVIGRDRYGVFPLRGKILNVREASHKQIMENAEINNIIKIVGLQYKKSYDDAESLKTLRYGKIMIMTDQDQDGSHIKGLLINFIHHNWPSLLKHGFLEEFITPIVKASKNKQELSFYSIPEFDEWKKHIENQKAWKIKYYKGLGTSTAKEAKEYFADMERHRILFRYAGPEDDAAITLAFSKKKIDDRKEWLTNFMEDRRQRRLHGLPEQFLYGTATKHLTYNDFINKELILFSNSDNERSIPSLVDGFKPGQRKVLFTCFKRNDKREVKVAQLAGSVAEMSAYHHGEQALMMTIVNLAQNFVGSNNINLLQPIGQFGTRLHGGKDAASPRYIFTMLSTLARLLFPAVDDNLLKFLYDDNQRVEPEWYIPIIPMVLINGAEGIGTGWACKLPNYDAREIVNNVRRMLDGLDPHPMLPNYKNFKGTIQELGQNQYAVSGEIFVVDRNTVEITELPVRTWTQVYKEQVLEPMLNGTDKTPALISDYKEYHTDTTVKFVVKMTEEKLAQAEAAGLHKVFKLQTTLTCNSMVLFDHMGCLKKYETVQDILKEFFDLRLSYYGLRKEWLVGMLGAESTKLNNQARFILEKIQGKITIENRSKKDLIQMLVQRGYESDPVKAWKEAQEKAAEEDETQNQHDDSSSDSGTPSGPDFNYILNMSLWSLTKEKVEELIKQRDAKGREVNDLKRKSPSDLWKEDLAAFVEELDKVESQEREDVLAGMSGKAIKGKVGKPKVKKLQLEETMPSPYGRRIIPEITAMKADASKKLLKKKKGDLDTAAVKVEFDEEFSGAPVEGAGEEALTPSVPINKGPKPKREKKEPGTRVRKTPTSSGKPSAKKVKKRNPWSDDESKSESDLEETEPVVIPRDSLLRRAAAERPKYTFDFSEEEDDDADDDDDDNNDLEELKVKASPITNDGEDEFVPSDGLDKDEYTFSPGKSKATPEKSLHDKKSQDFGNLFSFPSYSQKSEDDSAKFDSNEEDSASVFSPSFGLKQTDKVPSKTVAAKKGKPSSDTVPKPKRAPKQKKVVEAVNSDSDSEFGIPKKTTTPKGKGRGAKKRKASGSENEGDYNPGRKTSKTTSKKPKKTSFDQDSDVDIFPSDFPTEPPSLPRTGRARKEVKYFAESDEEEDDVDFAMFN
Experiment [3] concerns the target T1, DNA topoisomerase 2-beta. Briefly: Inhibition of human topoisomerase IIB by sandwich ELISA.
In the next experiment the target is Tubulin (Homo sapiens) (UniProt P68371+Q9H4B7+P0DPH7+P68366+Q13509+Q71U36+P04350+Q3ZCM7+P07437+P68363+Q9BQE3+Q6PEY2+Q13885+Q9BVA1+Q9BUF5). Kind of experiment: Inhibition of [3H]-colchicine binding to biotinylated-tubulin (unknown origin) measured after 45 mins by scintillation counting analysis. Format: protein-complex assay. The procedure, abridged: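 Scintillation proximity assay run at 37 °C. Incubated 45 min at 37 °C, then the plate was read and percent inhibition calculated from raw counts.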

Consider `O=C1CCC(N2C(=O)c3c(Br)c(Br)c(Br)c(Br)c3C2=O)C(=O)O1` (stereo not drawn), for which the “growth inhibition (GI)” value in the experiment with HNO 97 cell line, in the experiment with HEp-2, with HepG2, in the experiment with A-431, in the experiment with HN and with A-375 was “Active; Weak Inhibition Observed” throughout. For the same compound, the “growth inhibition (GI)” value with NCI-H1299, in the experiment on A549, with HeLa, with FaDu, in the experiment with MDA-MB-468 and with Caco-2 was “Active; Weak Inhibition Observed” each time. Also, the “growth inhibition (GI)” value with MCF7, in the experiment on HCT-116 and in the experiment on PC-3 was “Active; Weak Inhibition Observed” each time.
As for `COc1cccc2c1C(=O)c1c(O)c3c(c(O)c1C2=O)C[C@@](O)(C(=O)CO)C[C@@H]3O[C@H]1C[C@H](N)[C@H](O)[C@H](C)O1` [DOXORUBICIN], the inhibition of growth at 100 µg/mL in [1] worked out at 70.2%. The inhibition entry on DNA topoisomerase 2-beta [2] was “Active”. Besides, it took 12.7 µM to reach half-maximal inhibition on DNA topoisomerase 2-beta [3] (IC50).
`O=C(O)[C@H](Cc1c[nH]c2ccccc12)N1C(=O)c2c(Br)c(Br)c(Br)c(Br)c2C1=O`: the inhibition of growth at 100 µg/mL in experiment [1] is 75.1%. Moreover, on DNA topoisomerase 2-beta [2], the inhibition result is “Active”. Moreover, at DNA topoisomerase 2-beta [3], the inhibition result is “Active; Weak Inhibition Observed”.
As to `CC(=O)N(NC(=S)NN1C(=O)c2c(Br)c(Br)c(Br)c(Br)c2C1=O)C(C)=O`, the “growth inhibition (GI)” value with HNO 97 cell line, with HEp-2, in the experiment with HepG2, in the experiment with A-431, with HN and in the experiment with A-375 was “Active” in each case. The “growth inhibition (GI)” value with NCI-H1299, in the experiment on A549, in the experiment on HeLa, in the experiment with FaDu, in the experiment on MDA-MB-468 and in the experiment with Caco-2 was “Active” each time. Also, the “growth inhibition (GI)” value in the experiment with MCF7, in the experiment with HCT-116 and in the experiment with PC-3 was “Active” throughout.
As for `O=C1c2c(Br)c(Br)c(Br)c(Br)c2C(=O)N1c1nnn[nH]1`, the “growth inhibition (GI)” value with HNO 97 cell line, in the experiment on HEp-2, with HepG2, in the experiment with A-431, in the experiment on HN and with A-375 was “Active” in each case. Further, the “growth inhibition (GI)” value in the experiment on NCI-H1299, in the experiment on A549, in the experiment with HeLa, in the experiment on FaDu, with MDA-MB-468 and with Caco-2 was “Active” each time. Besides, the “growth inhibition (GI)” value in the experiment with MCF7, in the experiment with HCT-116 and in the experiment with PC-3 was “Active” throughout. For the same compound, the inhibition result on Tubulin (Homo sapiens), on DNA topoisomerase 2-beta [2] and at DNA topoisomerase 2-beta [3] was “Active” in each case.
In the case of `CC(=O)NC(=S)NN1C(=O)c2c(Br)c(Br)c(Br)c(Br)c2C1=O`, the “growth inhibition (GI)” value with HNO 97 cell line, in the experiment on HEp-2, with HepG2, in the experiment with A-431, in the experiment with HN and in the experiment with A-375 was “Active” in each case. The “growth inhibition (GI)” value with NCI-H1299, in the experiment on A549, with HeLa, in the experiment on FaDu, in the experiment with MDA-MB-468 and in the experiment on Caco-2 was “Active” each time. The “growth inhibition (GI)” value in the experiment with MCF7, in the experiment on HCT-116 and in the experiment on PC-3 was “Active” in each case.
Take `O=C1c2c(Br)c(Br)c(Br)c(Br)c2C(=O)N1c1ccc([Se][Se]c2ccc(N3C(=O)c4c(Br)c(Br)c(Br)c(Br)c4C3=O)cc2)cc1`: the “growth inhibition (GI)” value with HNO 97 cell line, in the experiment on HEp-2, with HepG2, in the experiment with A-431, in the experiment on HN and in the experiment on A-375 was “Active” each time. Moreover, the “growth inhibition (GI)” value in the experiment with NCI-H1299, in the experiment with A549, in the experiment with HeLa, in the experiment on FaDu, in the experiment with MDA-MB-468 and in the experiment with Caco-2 was “Active” throughout. In addition, the “growth inhibition (GI)” value in the experiment on MCF7, with HCT-116 and with PC-3 was “Active” in each case.
For `O=C1c2c(Br)c(Br)c(Br)c(Br)c2C(=O)N1c1nnc[nH]1`, the “growth inhibition (GI)” value in the experiment with HNO 97 cell line, in the experiment with HEp-2, with HepG2, in the experiment with A-431, in the experiment with HN and with A-375 was “Active” in each case. In addition, the “growth inhibition (GI)” value in the experiment with NCI-H1299, with A549, in the experiment on HeLa, in the experiment on FaDu, in the experiment on MDA-MB-468 and with Caco-2 was “Active” in each case. In addition, the “growth inhibition (GI)” value with MCF7, in the experiment with HCT-116 and in the experiment with PC-3 was “Active” each time. For the same compound, the inhibition result on Tubulin (Homo sapiens) is “Active; Weak Inhibition Observed”. Besides, the inhibition entry on DNA topoisomerase 2-beta [2] and on DNA topoisomerase 2-beta [3] was “Active” in each case.
`COc1cc([C@@H]2c3cc4c(cc3[C@@H](O[C@@H]3O[C@@H]5CO[C@@H](C)O[C@H]5[C@H](O)[C@H]3O)[C@H]3COC(=O)[C@H]23)OCO4)cc(OC)c1O`: at DNA topoisomerase 2-beta [2], the inhibition entry is “Active”.
Take `CC(=O)N1C(=O)c2c(Br)c(Br)c(Br)c(Br)c2C1=O`: the “growth inhibition (GI)” value with HNO 97 cell line, in the experiment with HEp-2, with HepG2, in the experiment with A-431, in the experiment on HN and in the experiment on A-375 was “Active” each time. The “growth inhibition (GI)” value in the experiment with NCI-H1299, in the experiment with A549, in the experiment on HeLa, in the experiment with FaDu, in the experiment on MDA-MB-468 and in the experiment with Caco-2 was “Active” each time. Moreover, the “growth inhibition (GI)” value in the experiment with MCF7, with HCT-116 and with PC-3 was “Active” throughout.
